The results in this text go back to ChEMBL document CHEMBL5674889, “Enhanced JunD/RSK3 signalling due to loss of BRD4/FOXD3/miR-548d-3p axis determines BET inhibition resistance” (2020).

The subject of assay [1] is BT-549. The assay can be described thus: Antiproliferative activity in human BT-549 cells assessed as cell growth in the presence of lapatinib at 1 uM by CellTiter-Glo luminescent cell viability assay. The assay is classed as functional, cell-based. The essentials:
(§1)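 BLBC cells seeded at 3000/well, adhered overnight, then exposed to JQ1 (1 μM) with or without an EGFR inhibitor (1 μM) for 48 h; control and RPS6KA2-shRNA clones tested. Viability by CellTiter-Glo luminescence, background-subtracted and normalized to DMSO-treated control; triplicates, mean ± SD, one-way ANOVA against JQ1 alone.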

Assay [2] has as its system MDA-MB-231. Kind of assay: Antiproliferative activity in human MDA-MB-231 cells assessed as cell growth inhibition for 48 hrs in the presence of […] at 1 uM by CCK-8 assay. The format is functional, cell-based.
The test system of assay [3] is BT-549. The assay can be described thus: Induction of apoptosis in human BT-549 cells in the presence of osimertinib at 1 uM by flow cytometry analysis. The assay is classed as functional, cell-based. The essentials:
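Cells given JQ1 and/or osimertinib, then stained with Annexin V-FITC plus propidium iodide (10 min, room temperature, dark; 1 × 10^6 cells/ml in binding buffer after two PBS washes) and analysed by flow cytometry; one-way ANOVA.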
A general note: In flow cytometry, cells or beads pass a laser one at a time.

Assay [4] relates to BT-549. The assay can be described thus: Antiproliferative activity in human RPS6KA2-knockdown BT-549 cells assessed as cell viability at 1 uM for 48 hrs by CellTiter-Glo luminescent cell viability assay. The format is functional, cell-based. The essentials: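 CellTiter-Glo viability: stable overexpressing or shRNA clones (puromycin 1.0 μg/ml selection) seeded 3000 cells/well, adhered overnight, then exposed to 1 μM for 48 h. Luminescence is background-subtracted and normalised to DMSO-treated control. Triplicates, mean ± SD, one-way ANOVA. MDA-MB-231 cells are kept in DMEM and BT549 in RPMI-1640, each with 10% FBS.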
In general terms: ATP-based viability assays read luminescence as a measure of living cells.

In assay [5] the test system is MDA-MB-231. The assay can be described thus: Antiproliferative activity in human JUND-knockdown MDA-MB-231 cells assessed as cell viability at 1 uM by CellTiter-Glo luminescent cell viability assay. The assay is classed as functional, cell-based. The essentials:
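Stable JUND-knockdown (shRNA, puromycin 1.0 μg/ml selection) or JUND-overexpressing clones and vector controls, seeded 3000 cells/well and adhered overnight, then given DMSO or JQ1 (1 μM) for 48 h. Read-out CellTiter-Glo luminescence normalized to DMSO control; triplicates, mean ± SD, one-way ANOVA.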

Assay [6] deals with MDA-MB-231. The assay can be described thus: Induction of apoptosis in human MDA-MB-231 cells expressing vector control assessed as late apoptotic cells at 1 uM by Annexin V-FITC flow cytometric analysis (reference value: 2.4%). The assay is classed as functional. The procedure, abridged:
(§2)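 Stable clones (vector, RSK3-overexpressing or RPS6KA2-knockdown) treated ± JQ1 1 μM. Cells washed twice in PBS, resuspended at 1 × 10^6 cells/ml in binding buffer, stained with Annexin V-FITC and propidium iodide for 10 min at room temperature in the dark, then read by flow cytometry. Three independent experiments; one-way ANOVA.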

In assay [7] the test system is MDA-MB-231. Kind of assay: Effect on induction of RPS6KA2 transcription in human MDA-MB-231 cells assessed as JunD protein expression at 1 uM for 24 hrs by Western blot analysis. The assay is classed as functional, cell-based.
Assay [8] deals with BT-549. The assay can be described thus: Effect on human BT-549 cells assessed as RSK3 […] expression at 1 uM for 24 hrs by Western blot analysis. The assay is classed as functional, cell-based. A general note: In western blotting, separated proteins are transferred to a membrane and probed.
Assay [9] deals with MDA-MB-231. The assay can be described thus: Antiproliferative activity in human MDA-MB-231 cells assessed as cell growth in the presence of miR-548d-3p inhibitor at 1 uM by CCK-8 assay. The format is functional, cell-based. The essentials:
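BLBC cells transfected with miR-548d-3p mimic or inhibitor, with or without JQ1; growth read by CCK-8 assay relative to DMSO-treated control, seeded at 3000/well. Triplicates, mean ± SD, one-way ANOVA.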

Assay [10] addresses T1, Transcription factor JunD (Homo sapiens) (UniProt P17535).
T1 sequence (whole entry): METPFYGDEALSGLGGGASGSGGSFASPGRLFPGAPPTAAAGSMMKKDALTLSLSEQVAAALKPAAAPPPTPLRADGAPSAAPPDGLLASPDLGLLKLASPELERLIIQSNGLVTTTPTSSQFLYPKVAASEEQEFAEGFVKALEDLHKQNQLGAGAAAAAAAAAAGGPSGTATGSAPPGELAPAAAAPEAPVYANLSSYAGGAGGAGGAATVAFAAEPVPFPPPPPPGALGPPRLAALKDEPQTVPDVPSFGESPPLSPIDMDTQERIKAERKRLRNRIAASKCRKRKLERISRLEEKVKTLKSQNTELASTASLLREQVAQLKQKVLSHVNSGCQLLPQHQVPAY
The assay can be described thus: Binding affinity to JunD in human MDA-MB-231 cells assessed RPS6KA2 expression at 1 uM for 24 hrs by ChIP analysis. The format is cell-based.

For assay [11], the system named is BT-549. Kind of assay: Induction of apoptosis in human BT-549 cells at 1 uM by FACS assay. The assay is classed as functional, cell-based. The essentials:
as §2

Assay [12] deals with MDA-MB-231. The assay can be described thus: Effect on human RPS6KA2-knockdown MDA-MB-231 cells assessed as RSK3 protein expression at 1 uM by Western blot analysis. The format is functional, cell-based.
In assay [13] the test system is BT-549. The assay can be described thus: Effect on JUND dependent RPS6KA2 transcription in human JUND-knockdown BT-549 cells assessed reduction in transcription level at 1 uM by ChIP-RT-PCR analysis. The assay is classed as functional, cell-based. The procedure, abridged: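 ChIP-qPCR used ~1 × 10^6 cross-linked JUND-knockdown or control cells treated with DMSO or 1 μM for 6 h. Immunoprecipitated DNA was quantified by real-time PCR with primers specific to the RPS6KA2 enhancer. Non-specific primers downstream of the gene 3′ end served as control.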

Assay [14] concerns MDA-MB-231. The assay can be described thus: Effect on human RPS6KA2 transfected MDA-MB-231 cells by measuring luciferase activity at 20 uM by Luciferase reporter assay. The format is functional, cell-based.
Assay [15] relates to MDA-MB-231. Kind of assay: Antiproliferative activity in human RPS6KA2-knockdown MDA-MB-231 cells assessed as cell growth at 1 uM by CCK-8 assay. The assay is classed as functional, cell-based.
The subject of assay [16] is MDA-MB-231. Kind of assay: Effect on human MDA-MB-231 cells assessed as EGFR protein expression at 1 uM by Western blot analysis. The format is functional, cell-based.
For assay [17], the system named is MDA-MB-231. The assay can be described thus: Antiproliferative activity in human JunD-overexpressing MDA-MB-231 cells assessed as cell growth in the presence of osimertinib at 1 uM by CCK-8 assay. The assay is classed as functional, cell-based. The essentials:
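Vector control, RSK3- or JunD-overexpressing cells seeded 3000/well, adhered overnight, then treated with JQ1 alone or combined with kinase inhibitors for 48 h; growth by CCK-8, normalized to DMSO control; triplicates, mean ± SD.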

In assay [18] the test system is MDA-MB-231. Kind of assay: Antiproliferative activity in human MDA-MB-231 cells assessed as cell growth in the presence of lapatinib at 1 uM by CellTiter-Glo luminescent cell viability assay. The format is functional, cell-based. The essentials: as §1
For assay [19], the system named is MDA-MB-231. The assay can be described thus: Induction of apoptosis in human MDA-MB-231 cells over expressing RSK3 assessed as necrotic cells at 1 uM by Annexin V-FITC flow cytometric analysis (reference value: 3.51%). The format is functional. The essentials:
as §2

The subject of assay [20] is BT-549. Kind of assay: Antiproliferative activity in human FOXD3-knockdown BT-549 cells co-silenced with shRNA of RPS6KA2 assessed as cell growth at 1 uM by CCK-8 assay. The format is functional, cell-based.
The test system of assay [21] is MDA-MB-231. The assay can be described thus: Antiproliferative activity in human MDA-MB-231 cells assessed as cell growth in the presence of EAI045 at 1 uM by CellTiter-Glo luminescent cell viability assay. The assay is classed as functional, cell-based. The essentials:
as §1

Assay [22] deals with BT-549. The assay can be described thus: Antiproliferative activity in human BT-549 cells assessed as cell growth in the presence of erlotinib at 1 uM by CellTiter-Glo luminescent cell viability assay. The format is functional, cell-based. The procedure, abridged: as §1

Activity calls are given as the source filed them. The rule behind the calls is not given here.

On to `Cc1sc2c(c1C)C(c1ccc(Cl)cc1)=N[C@@H](CC(=O)OC(C)(C)C)c1nnc(C)n1-2`, for which the result in the assay on BT-549 [1], in the assay with MDA-MB-231 [2], with BT-549 [3], in the assay on BT-549 [4], with MDA-MB-231 [5] and in the assay on MDA-MB-231 [7] was Active. The result (in the assay on BT-549 [8]; in the assay with MDA-MB-231 [9]; in assay [10]; in the assay on BT-549 [11]; with MDA-MB-231 [12]; in the assay on BT-549 [13]) was Active. The outcome with MDA-MB-231 [14], in the assay on MDA-MB-231 [15], with MDA-MB-231 [16], in the assay on MDA-MB-231 [17], in the assay on MDA-MB-231 [18] and in the assay with BT-549 [20] was Active. Also, the result in the assay on MDA-MB-231 [21] and in the assay on BT-549 [22] was Active. Further, the Activity was determined as 5.48% in the assay on MDA-MB-231 [6] and 1.67% in the assay with MDA-MB-231 [19].
